Drawing on ChEMBL document CHEMBL1145035, “Design of selective peptidomimetic agonists for the human orphan receptor BRS-3” (J Med Chem, 2003), this text covers NA, Emax and EC50 for 33 compounds.

In general, EC50 refers to the concentration giving half of the maximal effect. Higher therefore signals a need for much substance.

Experiment [1] concerns the target T1, Neuromedin-B receptor (Homo sapiens, UniProt P28336). Kind of experiment: Effective concentration required against nueromedin B receptor (NMB-R) in CHO cells by using FLIPR assay. The format is functional, cell-based. The gist of the method: (§1)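 Intracellular Ca2+ mobilization was read by FLIPR in CHO cells transfected with the human receptor. NMB was the reference for NMB-R and GRP for GRP-R. EC50 values (±SEM) come from independent concentration–response curves, 4 to 30 per compound depending on the series.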
Target sequence in this assay (P28336 whole entry, looked up): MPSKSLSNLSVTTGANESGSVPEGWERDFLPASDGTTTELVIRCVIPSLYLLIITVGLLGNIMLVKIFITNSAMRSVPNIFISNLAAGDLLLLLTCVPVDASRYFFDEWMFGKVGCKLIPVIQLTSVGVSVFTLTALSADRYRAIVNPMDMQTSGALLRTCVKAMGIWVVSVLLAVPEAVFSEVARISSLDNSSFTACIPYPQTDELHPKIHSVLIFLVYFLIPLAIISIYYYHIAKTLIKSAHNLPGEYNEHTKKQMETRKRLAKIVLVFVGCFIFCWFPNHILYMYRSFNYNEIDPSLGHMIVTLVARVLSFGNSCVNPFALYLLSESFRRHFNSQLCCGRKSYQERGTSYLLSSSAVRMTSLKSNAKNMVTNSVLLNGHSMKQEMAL

A short description of experiment [2]: Emax.
Experiment [3] deals with T2, Gastrin-releasing peptide receptor (Homo sapiens, UniProt P30550). The experiment in a line: Effective concentration required against gastrin releasing peptide receptor (GRP-R) in CHO cells by using FLIPR assay. The format is functional, cell-based. Summed up:
as §1
Target sequence in this assay (P30550 whole entry, looked up): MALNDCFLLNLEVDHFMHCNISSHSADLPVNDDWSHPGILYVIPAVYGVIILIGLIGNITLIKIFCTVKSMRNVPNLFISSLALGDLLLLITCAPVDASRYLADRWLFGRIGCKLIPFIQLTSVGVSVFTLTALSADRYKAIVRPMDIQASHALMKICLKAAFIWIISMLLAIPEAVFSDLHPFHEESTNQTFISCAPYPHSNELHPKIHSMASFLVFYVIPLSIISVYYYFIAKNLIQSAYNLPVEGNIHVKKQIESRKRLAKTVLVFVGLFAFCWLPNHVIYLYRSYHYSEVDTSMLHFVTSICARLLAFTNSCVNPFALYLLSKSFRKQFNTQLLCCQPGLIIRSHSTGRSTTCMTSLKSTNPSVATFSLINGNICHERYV

Experiment [4] deals with T3, Bombesin receptor subtype-3 (Homo sapiens, UniProt P32247).
T3 sequence (P32247 whole entry): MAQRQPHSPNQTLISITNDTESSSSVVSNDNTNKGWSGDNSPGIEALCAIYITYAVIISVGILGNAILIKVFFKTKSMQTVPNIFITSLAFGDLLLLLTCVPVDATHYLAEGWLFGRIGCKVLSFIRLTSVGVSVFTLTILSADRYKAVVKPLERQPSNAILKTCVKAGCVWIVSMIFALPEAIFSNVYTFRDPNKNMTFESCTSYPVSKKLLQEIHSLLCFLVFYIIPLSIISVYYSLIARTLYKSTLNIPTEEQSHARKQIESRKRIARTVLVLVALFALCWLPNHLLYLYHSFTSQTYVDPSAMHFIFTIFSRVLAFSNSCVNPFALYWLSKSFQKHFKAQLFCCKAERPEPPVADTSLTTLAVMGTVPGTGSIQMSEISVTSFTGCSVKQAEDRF
The experiment in a line: Effective concentration required against human bombesin receptor 3 (BRS-3) in CHO cells by using FLIPR assay. The format is functional, cell-based.

The target in experiment [5] is T2, Gastrin-releasing peptide receptor. The experiment in a line: Effective concentration required against gastrin releasing peptide receptor (GRP-R) in CHO cells by using FLIPR assay. The format is functional, cell-based.
Target sequence in this assay (P30550 whole entry): as the sequence (P30550 whole entry, looked up) above
Experiment [6] has as its target T1, Neuromedin-B receptor. Kind of experiment: Effective concentration required against nueromedin B receptor (NMB-R) in CHO cells by using FLIPR assay. The format is functional, cell-based. The gist of the method: as §1
Target sequence in this assay (P28336 whole entry): as the sequence (P28336 whole entry, looked up) above

Each structure is given as a SMILES string. The source made the active and inactive calls. The rule behind the calls is not given here. Peptide text beside a SMILES is read from it. * marks the point of attachment. NHPhenethyl = c1ccc(CCN*)cc1; PhAc = O=C(Cc1ccccc1)*

Regarding `O=C(NNCc1ccco1)NC(Cc1c[nH]c2ccccc12)C(=O)NCCc1ccccc1` (centres undefined), the NA entry in experiment [1] and in experiment [3] was “inactive” throughout. This compound showed an Emax in experiment [2] of 96. In experiment [4], this compound had an EC50 of 24 nM.

For the compound `C[C@H](NC(=O)Cc1cccnc1)C(=O)N[C@@H](Cc1c[nH]c2ccccc12)C(=O)NCCc1ccccc1`, the NA entry in experiment [1] and in experiment [3] was “inactive” throughout. In experiment [2], this compound had an Emax of 74.

Consider `O=C(CNCc1ccccc1)NC(Cc1c[nH]c2ccccc12)C(=O)NCCc1ccccc1` (centres undefined), for which the NA entry in experiment [1] and in experiment [3] was “inactive” throughout. In addition, the Emax in experiment [2] came out at 87.

Regarding `O=C(N/N=C/c1ccc(-c2cccs2)cc1)NC(Cc1c[nH]c2ccccc12)C(=O)NCCc1ccccc1` (centres undefined), the NA result in experiment [1] and in experiment [3] was “inactive” in each case. The compound also registered an Emax in experiment [2] of 58. Also, in experiment [4], a half-maximal effect (EC50) was put at 7900 nM.

As for `C[C@H](NC(=O)Cc1ccc(Cl)cc1)C(=O)N[C@@H](Cc1c[nH]c2ccccc12)C(=O)NCCc1ccccc1`, the NA entry in experiment [1] and in experiment [3] was “inactive” each time. This compound came in with an Emax in experiment [2] of 75. In addition, in experiment [4], the EC50 amounted to 140 nM.

`O=C(Cc1cccnc1)NNC(=O)NC(Cc1c[nH]c2ccccc12)C(=O)NCCc1ccccc1` (centres undefined): the NA entry in experiment [1] and in experiment [3] was “inactive” throughout. Also, in experiment [2], the Emax worked out at 102. The midpoint of the response in experiment [4], the EC50, lay at 1.4 nM.

For `O=C(CN1CCN(Cc2ccccc2)CC1)NC(Cc1c[nH]c2ccccc12)C(=O)NCCc1ccccc1` (centres undefined), the NA result in experiment [1] and in experiment [3] was “inactive” throughout. In addition, the Emax in experiment [2] is 90. In addition, the EC50 in experiment [4] was 70 nM.

`NC(=O)CC[C@H](NC(=O)Cc1cc2ccccc2[nH]1)C(=O)N[C@@H](Cc1c[nH]c2ccccc12)C(=O)NCCc1ccccc1`: the NA result in experiment [1] and in experiment [3] was “inactive” in each case. The Emax in experiment [2] amounted to 82.

For `C[C@H](NC(=O)CCc1ccc(Cl)cc1)C(=O)N[C@@H](Cc1c[nH]c2ccccc12)C(=O)NCCc1ccccc1`, the NA result in experiment [1] and in experiment [3] was “inactive” throughout. Further, the Emax in experiment [2] amounted to 30. This compound displayed an EC50 in experiment [4] of 6400 nM.

In the case of `C[C@H](NCCc1ccccc1)C(=O)N[C@@H](Cc1c[nH]c2ccccc12)C(=O)NCCc1ccccc1`, the NA entry in experiment [1] and in experiment [3] was “inactive” in each case. In addition, the Emax in experiment [2] amounted to 82.

As to `C[C@H](NC(=O)Cc1cc2ccccc2[nH]1)C(=O)N[C@@H](Cc1c[nH]c2ccccc12)C(=O)NCCc1ccccc1`, the NA entry in experiment [1] and in experiment [3] was “inactive” each time. Moreover, the Emax in experiment [2] stood at 69. In experiment [4], this compound gave an EC50 of 79 nM.

With `NC(=O)CC[C@H](NC(=O)CCc1ccc(Cl)cc1)C(=O)N[C@@H](Cc1c[nH]c2ccccc12)C(=O)NCCc1ccccc1`, the NA entry in experiment [1] and in experiment [3] was “inactive” throughout. In experiment [2], this compound had an Emax of 68. For the same compound, a half-maximal response in experiment [4] (EC50) required 230 nM.

Consider `NC(=O)CC[C@H](NC(=O)[C@H](N)Cc1ccccc1)C(=O)N[C@@H](Cc1c[nH]c2ccccc12)C(=O)NCCc1ccccc1`, for which the NA result in experiment [1] and in experiment [3] was “inactive” throughout. Further, the EC50 in experiment [4] stood at 710 nM.

`CSCC[C@H](NC(=O)[C@H](Cc1ccccc1)NC(=O)[C@H](Cc1cnc[nH]1)NC(=O)CNC(=O)[C@@H](NC(=O)[C@H](C)NC(=O)[C@H](Cc1c[nH]c2ccccc12)NC(=O)[C@H](CC(C)C)NC(=O)[C@H](CC(N)=O)NC(=O)CN)[C@@H](C)O)C(N)=O`: the EC50 in experiment [5] stood at 41 nM; in experiment [6], 120 nM; in experiment [4], 4500 nM.

For the compound `O=C(Cc1ccc(Cl)cc1)NNC(=O)NC(Cc1c[nH]c2ccccc12)C(=O)NCCc1ccccc1` (centres undefined), the NA result in experiment [1] and in experiment [3] was “inactive” each time. In experiment [2], the Emax was found to be 89.

Turning to `O=C(CNCc1ccc(Cl)cc1)NC(Cc1c[nH]c2ccccc12)C(=O)NCCc1ccccc1` (centres undefined), the NA entry in experiment [1] and in experiment [3] was “inactive” throughout. This compound also came in with an Emax in experiment [2] of 81.

Take `O=C(CN1CCC(Cc2ccccc2)CC1)NC(Cc1c[nH]c2ccccc12)C(=O)NCCc1ccccc1` (centres undefined): the NA entry in experiment [1] and in experiment [3] was “inactive” in each case. In addition, the Emax in experiment [2] worked out at 84. For the same compound, in experiment [4], the EC50 was 30 nM.

As for `O=C(NNCc1ccc(Cl)cc1)NC(Cc1c[nH]c2ccccc12)C(=O)NCCc1ccccc1` (centres undefined), the NA result in experiment [1] and in experiment [3] was “inactive” in each case. Also, the Emax in experiment [2] was found to be 83. In addition, a half-maximal response in experiment [4] (EC50) required 6 nM.

In the case of `C[C@H](NC(=O)Cc1ccccc1)C(=O)N[C@@H](Cc1c[nH]c2ccccc12)C(=O)NCCc1ccccc1` (PhAc-Ala-Trp-NHPhenethyl), the NA result in experiment [1] and in experiment [3] was “inactive” each time. Besides, in experiment [2], the Emax was 71. Moreover, the EC50 in experiment [4] was 2.1 nM.

`C[C@H](NCc1ccccc1)C(=O)N[C@@H](Cc1c[nH]c2ccccc12)C(=O)NCCc1ccccc1`: the NA entry in experiment [1] and in experiment [3] was “inactive” each time. The Emax in experiment [2] stood at 86. The compound further came in with an EC50 in experiment [4] of 46 nM.

As to `CSCC[C@H](NC(=O)[C@H](CC(C)C)NC(=O)[C@H](Cc1c[nH]cn1)NC(=O)CNC(=O)[C@@H](NC(=O)[C@H](C)NC(=O)[C@H](Cc1c[nH]c2ccccc12)NC(=O)[C@H](Cc1c[nH]cn1)NC(=O)[C@H](CC(N)=O)NC(=O)CNC(=O)[C@H](CCCN=C(N)N)NC(=O)[C@@H]1CCCN1C(=O)[C@H](Cc1ccc(O)cc1)NC(=O)[C@H](CCSC)NC(=O)[C@H](CCCCN)NC(=O)[C@@H](NC(=O)[C@H](CC(C)C)NC(=O)[C@@H](NC(=O)[C@@H](NC(=O)CNC(=O)CNC(=O)CNC(=O)[C@H](C)NC(=O)[C@@H]1CCCN1C(=O)[C@H](CC(C)C)NC(=O)[C@@H]1CCCN1C(=O)[C@@H](N)C(C)C)[C@@H](C)O)C(C)C)[C@@H](C)O)C(C)C)C(N)=O`, the EC50 in experiment [5] is 34 nM; in experiment [6], 3200 nM; in experiment [4], 6400 nM.

With `O=C(Cc1ccccc1)NNC(=O)NC(Cc1c[nH]c2ccccc12)C(=O)NCCc1ccccc1` (centres undefined), the NA entry in experiment [1] and in experiment [3] was “inactive” each time. In experiment [2], this compound registered an Emax of 86.

For `O=C(CNCCc1ccccc1)NC(Cc1c[nH]c2ccccc12)C(=O)NCCc1ccccc1` (centres undefined), the NA entry in experiment [1] and in experiment [3] was “inactive” each time. In experiment [2], this compound registered an Emax of 92.

As to `O=C(CNCc1cccnc1)NC(Cc1c[nH]c2ccccc12)C(=O)NCCc1ccccc1` (centres undefined), the NA entry in experiment [1] and in experiment [3] was “inactive” in each case. For the same compound, in experiment [2], the Emax was determined as 82.

Regarding `O=C(N/N=C/c1ccco1)NC(Cc1c[nH]c2ccccc12)C(=O)NCCc1ccccc1` (centres undefined), the NA result in experiment [1] and in experiment [3] was “inactive” each time. The compound further registered an Emax in experiment [2] of 94. In experiment [4], this compound yielded an EC50 of 1.5 nM.

Take `C[C@H](NCc1ccc(Cl)cc1)C(=O)N[C@@H](Cc1c[nH]c2ccccc12)C(=O)NCCc1ccccc1`: the NA entry in experiment [1] and in experiment [3] was “inactive” throughout. In addition, the Emax in experiment [2] amounted to 83. The compound also displayed an EC50 in experiment [4] of 4 nM.

Turning to `O=C(N/N=C/c1ccc(Cl)cc1)NC(Cc1c[nH]c2ccccc12)C(=O)NCCc1ccccc1` (centres undefined), the NA result in experiment [1] and in experiment [3] was “inactive” in each case. The Emax in experiment [2] was 78. The compound also showed an EC50 in experiment [4] of 2700 nM.

On to `O=C(CC1NCCc2ccccc21)NNC(=O)N[C@H](Cc1c[nH]c2ccccc12)C(=O)NCCc1ccccc1` (some centres undefined), for which the NA entry in experiment [1] and in experiment [3] was “inactive” throughout. In experiment [2], this compound showed an Emax of 91. In experiment [4], the EC50 was 19 nM.

Consider `O=C(Cc1cc2ccccc2[nH]1)NNC(=O)NC(Cc1c[nH]c2ccccc12)C(=O)NCCc1ccccc1` (centres undefined), for which the NA entry in experiment [1] and in experiment [3] was “inactive” in each case. Also, in experiment [2], the Emax was determined as 84.

As for `C[C@H](NC(=O)CC1NCCc2ccccc21)C(=O)N[C@@H](Cc1c[nH]c2ccccc12)C(=O)NCCc1ccccc1` (some centres undefined), the NA result in experiment [1] and in experiment [3] was “inactive” each time. This compound gave an Emax in experiment [2] of 69. The compound also had an EC50 in experiment [4] of 310 nM.

As to `O=C(CC1NCCc2ccccc21)NNC(=O)NC(Cc1c[nH]c2ccccc12)C(=O)NCCc1ccccc1` (centres undefined), the NA result in experiment [1] and in experiment [3] was “inactive” throughout. The Emax in experiment [2] was determined as 95. In experiment [4], this compound returned an EC50 of 9.3 nM.

With `O=C(NNCc1ccccc1)NC(Cc1c[nH]c2ccccc12)C(=O)NCCc1ccccc1` (centres undefined), the NA result in experiment [1] and in experiment [3] was “inactive” each time. Also, the Emax in experiment [2] is 81. In addition, the response in experiment [4] was half-maximal at 15 nM (EC50).

In the case of `C[C@H](NC(=O)Cc1ccc2c(c1)OCO2)C(=O)N[C@@H](Cc1c[nH]c2ccccc12)C(=O)NCCc1ccccc1`, the NA result in experiment [1] and in experiment [3] was “inactive” throughout. Further, the Emax in experiment [2] was determined as 75. In experiment [4], this compound came in with an EC50 of 7.8 nM.
